The record followed here is ChEMBL document CHEMBL3244084, “A study of the mechanism of halothane-induced liver necrosis. Role of covalent binding of halothane metabolites to liver proteins in the rat” (J Med Chem, 1977).

Active and inactive are the calls of the source. No cut-off for these calls is given here.

In data set [1] the test system is Rattus norvegicus. The data set can be described thus: Anesthetic activity in Sprague-Dawley rat assessed as duration of anesthesia at 4.6 mmol/kg, ip. It counts as functional, organism-based. As to conditions: tested as the 14C-labelled form. The essentials: (§1)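 Male Sprague-Dawley rats, 100-120 g, fasted overnight before dosing, fed afterwards. Single ip dose of [1-14C]halothane in olive oil (diluted with unlabeled halothane; 50 µCi 14C/kg). Duration of anesthesia recorded in normal and phenobarbital-pretreated rats. Pretreatment was phenobarbital sodium 80 mg/kg ip in water for 3 days, with use on day 4. Six rats per group.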

Data set [2] has as its system Rattus norvegicus. The data set can be described thus: Toxicity in Sprague-Dawley rat assessed as liver necrosis at 4.6 mmol/kg, ip measured after 0.5 to 24 hrs. Format: organism-based. Particulars: in vivo. The essentials:
(§2)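 Normal or phenobarbital-pretreated male Sprague-Dawley rats dosed ip with [14C]halothane in olive oil; controls received the vehicle. Rats killed by cervical dislocation 0.5-24 h after dosing. Liver slices fixed in 10% buffered formalin (pH 7.0) and paraffin-embedded. 6-µm sections stained with H&E and read by light microscopy. Necrosis graded on a 0-4+ scale. Six rats per time point.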

Data set [3] has as its system Rattus norvegicus. In words: Drug uptake in Sprague-Dawley rat assessed as radioactivity in lipid fraction at 4.6 to 23 mmol/kg, ip measured at 1 to 6 hrs by scintillation counting. As to conditions: in vivo. Format: ADME, organism-based. The procedure, abridged: (§3)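 Male Sprague-Dawley rats, 100-120 g, fasted overnight. [1-14C]Halothane in olive oil (50 µCi/kg) given ip at 4.6, 11.5 or 23.0 mmol/kg. Rats killed at 0.5-24 h. Lipid fraction isolated from 1 g liver by the Folch method; DNA fraction by the Irving-Veazey method; proteins handled as for binding. Radioactivity counted by liquid scintillation. Means of six rats.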

Data set [4] concerns Rattus norvegicus. The data set can be described thus: Drug uptake in Sprague-Dawley rat assessed as radioactivity in liver protein at 4.6 to 23 mmol/kg, ip measured up to 24 hrs by scintillation counting. It counts as ADME, organism-based. As to conditions: in vivo. The essentials:
as §3

In data set [5] the test system is Liver. In words: Protein binding in phenobarbital pretreated Sprague-Dawley rat liver protein at 4.6 to 23 mmol/kg, ip measured per mg of protein up to 24 hrs by scintillation counting. Format: ADME, organism-based. Particulars: in vivo. The procedure, abridged:
(§4)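 Male Sprague-Dawley rats, normal or phenobarbital-pretreated (80 mg/kg ip, 3 days), received ip [1-14C]halothane in olive oil (50 µCi/kg). Liver homogenized 1 g/3 ml water at 0 °C. Protein precipitate washed ten times with hot (60 °C) methanol-ether 3:1, then digested in 1 N NaOH and counted. Protein measured by Lowry against BSA. Result expressed as nmol halothane equivalents per mg protein. Blank from [14C]halothane added to control homogenate was subtracted. Six rats.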

Data set [6] deals with Rattus norvegicus. In words: Toxicity in phenobarbital pretreated Sprague-Dawley rat assessed as mortality at 4.6 mmol/kg, ip measured up to 24 hrs. It counts as organism-based. Particulars: in vivo. The procedure, abridged:
(§5)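 Male Sprague-Dawley rats, 100-120 g, fasted overnight before dosing and fed afterwards. Some received phenobarbital sodium 80 mg/kg ip in water for 3 days and were used on day 4. [1-14C]halothane in olive oil, 50 µCi/kg, was given ip. Mortality was recorded over the sacrifice schedule of 0.5-24 h, with six rats per time point. Vehicle controls received olive oil.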

For data set [7], the system named is Rattus norvegicus. The data set can be described thus: Toxicity in phenobarbital pretreated Sprague-Dawley rat assessed as multiple, discrete foci of liver parenchymal cell necrosis at 11.5 mmol/kg, ip measured after 0.5 to 24 hrs by histopathological/light microscopy analysis (reference value: 0%). It counts as organism-based. As to conditions: in vivo. The procedure, abridged:
as §2

Data set [8] has as its system Rattus norvegicus. The data set can be described thus: Toxicity in Sprague-Dawley rat assessed as liver necrosis at 23 mmol/kg, ip measured after 4 to 24 hrs. Format: organism-based. As to conditions: in vivo. The procedure, abridged: as §2
In data set [9] the test system is Rattus norvegicus. The data set can be described thus: Toxicity in phenobarbital pretreated Sprague-Dawley rat assessed as mortality at 23 mmol/kg, ip measured up to 24 hrs. Particulars: in vivo. Format: organism-based. The procedure, abridged: as §5
The subject of data set [10] is Rattus norvegicus. The data set can be described thus: Toxicity in Sprague-Dawley rat assessed as liver necrosis at 4.6 mmol/kg, ip measured after 0.5 to 24 hrs by histopathological/light microscopy analysis (reference value: 0%). Format: organism-based. As to conditions: in vivo. The essentials: as §2
Data set [11] concerns Rattus norvegicus. In words: Toxicity in Sprague-Dawley rat assessed as serum glutamic pyruvic transaminase level in blood at 4.6 mmol/kg, ip measured after 0.5 to 24 hrs (reference value: 14 +/- 2 IU/L). It counts as organism-based. As to conditions: in vivo.
The test system of data set [12] is Rattus norvegicus. In words: Toxicity in phenobarbital pretreated Sprague-Dawley rat assessed as serum glutamic pyruvic transaminase level in blood at 11.5 mmol/kg, ip measured after 0.5 to 24 hrs (reference value: 15 +/- 2 IU/L). It counts as organism-based. Particulars: in vivo.
The subject of data set [13] is Rattus norvegicus. In words: Toxicity in phenobarbital pretreated Sprague-Dawley rat assessed as liver necrosis at 4.6 mmol/kg, ip measured after 0.5 to 24 hrs by histopathological/light microscopy analysis (reference value: 0%). Particulars: in vivo. It counts as organism-based. The procedure, abridged:
as §2

The subject of data set [14] is Rattus norvegicus. In words: Toxicity in Sprague-Dawley rat assessed as serum glutamic pyruvic transaminase level in blood at 11.5 mmol/kg, ip measured after 0.5 to 24 hrs (reference value: 14 +/- 2 IU/L). Format: organism-based. As to conditions: in vivo.
Data set [15] has as its system Rattus norvegicus. The data set can be described thus: Toxicity in phenobarbital pretreated Sprague-Dawley rat assessed as liver necrosis at 4.6 mmol/kg, ip measured after 0.5 to 24 hrs. It counts as organism-based. As to conditions: in vivo. The essentials:
as §2

Data set [16] has as its system Rattus norvegicus. The data set can be described thus: Toxicity in Sprague-Dawley rat assessed as mortality at 11.5 mmol/kg, ip measured up to 24 hrs. Format: organism-based. As to conditions: in vivo. The essentials:
as §5

The subject of data set [17] is Rattus norvegicus. In words: Toxicity in phenobarbital pretreated Sprague-Dawley rat assessed as multiple, discrete foci of liver parenchymal cell necrosis at 23 mmol/kg, ip measured after 0.5 to 24 hrs by histopathological/light microscopy analysis (reference value: 0%). It counts as organism-based. Particulars: in vivo. The essentials: as §2
Data set [18] concerns Liver. The data set can be described thus: Protein binding in Sprague-Dawley rat liver protein at 4.6 to 23 mmol/kg, ip measured per mg of protein up to 24 hrs by scintillation counting. Particulars: in vivo. It counts as ADME, organism-based. The essentials: as §4
Data set [19] concerns Rattus norvegicus. In words: Toxicity in phenobarbital pretreated Sprague-Dawley rat assessed as liver necrosis at 23 mmol/kg, ip measured after 24 hrs. Format: organism-based. Particulars: in vivo.
For data set [20], the system named is Rattus norvegicus. In words: Toxicity in phenobarbital pretreated Sprague-Dawley rat assessed as serum glutamic pyruvic transaminase level in blood at 23 mmol/kg, ip measured after 0.5 to 24 hrs (reference value: 15 +/- 2 IU/L). It counts as organism-based. As to conditions: in vivo.
The test system of data set [21] is Rattus norvegicus. In words: Toxicity in phenobarbital pretreated Sprague-Dawley rat assessed as mortality at 11.5 mmol/kg, ip measured up to 24 hrs. Format: organism-based. Particulars: in vivo. The essentials:
as §5

For data set [22], the system named is Rattus norvegicus. In words: Toxicity in Sprague-Dawley rat assessed as mortality at 23 mmol/kg, ip measured up to 24 hrs. As to conditions: in vivo. Format: organism-based. The essentials:
as §5

Data set [23] deals with Rattus norvegicus. The data set can be described thus: Toxicity in phenobarbital pretreated Sprague-Dawley rat assessed as serum glutamic pyruvic transaminase level in blood at 4.6 mmol/kg, ip measured after 0.5 to 24 hrs (reference value: 15 +/- 2 IU/L). It counts as organism-based. As to conditions: in vivo.
Data set [24] concerns Rattus norvegicus. The data set can be described thus: Toxicity in phenobarbital pretreated Sprague-Dawley rat assessed as liver necrosis at 11.5 mmol/kg, ip measured after 24 hrs. Particulars: in vivo. It counts as organism-based.
In data set [25] the test system is Rattus norvegicus. In words: Toxicity in Sprague-Dawley rat assessed as liver necrosis at 11.5 mmol/kg, ip measured after 4 to 24 hrs. Format: organism-based. As to conditions: in vivo. The essentials:
as §2

Data set [26] relates to Rattus norvegicus. The data set can be described thus: Drug uptake in Sprague-Dawley rat assessed as radioactivity in lipid fraction at 4.6 to 23 mmol/kg, ip measured at 6 to 8 hrs by scintillation counting. It counts as ADME, organism-based. Particulars: in vivo. The essentials: as §3
Data set [27] deals with Rattus norvegicus. The data set can be described thus: Toxicity in Sprague-Dawley rat assessed as serum glutamic pyruvic transaminase level in blood at 23 mmol/kg, ip measured after 0.5 to 24 hrs (reference value: 14 +/- 2 IU/L). Format: organism-based. Particulars: in vivo.
Data set [28] relates to Rattus norvegicus. The data set can be described thus: Toxicity in Sprague-Dawley rat assessed as liver necrosis at 11.5 mmol/kg, ip measured after 0.5 to 24 hrs by histopathological/light microscopy analysis (reference value: 0%). Format: organism-based. Particulars: in vivo. The procedure, abridged:
as §2

Data set [29] concerns Rattus norvegicus. In words: Anesthetic activity in Sprague-Dawley rat assessed as duration of anesthesia at 11.5 mmol/kg, ip. Format: functional. The essentials:
as §1

Data set [30] has as its system Rattus norvegicus. The data set can be described thus: Drug uptake in Sprague-Dawley rat assessed as radioactivity in DNA fraction at 4.6 to 23 mmol/kg, ip measured up to 24 hrs by scintillation counting. It counts as ADME, organism-based. As to conditions: in vivo. The procedure, abridged:
as §3

In data set [31] the test system is Rattus norvegicus. In words: Toxicity in Sprague-Dawley rat assessed as mortality at 4.6 mmol/kg, ip measured up to 24 hrs. Particulars: in vivo. It counts as organism-based. The procedure, abridged:
as §5

In data set [32] the test system is Rattus norvegicus. The data set can be described thus: Anesthetic activity in Sprague-Dawley rat assessed as duration of anesthesia at 23 mmol/kg, ip. Format: functional. The procedure, abridged: as §1
In data set [33] the test system is Rattus norvegicus. In words: Toxicity in Sprague-Dawley rat assessed as liver necrosis at 23 mmol/kg, ip measured after 0.5 to 24 hrs by histopathological/light microscopy analysis (reference value: 0%). Format: organism-based. As to conditions: in vivo. The procedure, abridged:
as §2

For the compound `FC(F)(F)C(Cl)Br` (stereo not drawn), the outcome in data set [1] was inactive.

As to `F[14C](F)(F)C(Cl)Br` (stereo not drawn), the Activity entry was “Non-toxic” in data set [2]; “Non-toxic” in data set [6]; below 6% in data set [7]; “Non-toxic” in [8]; “Non-toxic” in [9]; 0% in [10]. In addition, the Activity is on record as 16 IU/L in data set [11]; 37 IU/L in data set [12]; 0% in data set [13]; 18 IU/L in [14]; “Non-toxic” in data set [15]; “Non-toxic” in [16]. Further, the Activity in data set [17] is listed as 6%; in [19], “Toxic”; in data set [20], 58 IU/L; in data set [21] it was “Non-toxic”; in data set [22], “Non-toxic”; in data set [23] it was 19 IU/L. In addition, the Activity entry is on record as “Toxic” in [24]; “Non-toxic” in [25]; 18 IU/L in [27]; 0% in data set [28]; “Non-toxic” in [31]; 0% in data set [33]. Moreover, the Drug uptake result in data set [3] is “Active”; in [4] it was “Active”; in [26], “Not Active”; in [30], “Not Active”. In addition, the PB was above 2 nmol/mg in data set [5] and 0.8 nmol/mg in data set [18]. Besides, the results for the Time in [29] and in data set [32] were 1.92 h and 3.75 h, respectively.
